From ChEMBL document CHEMBL1155443, “Synthesis and evaluation of alpha-halogenated analogues of 3-(acetylhydroxyamino)propylphosphonic acid (FR900098) as antimalarials” (J Med Chem, 2010)
The source made the active and inactive calls. No cut-off for these calls is given here.

Key:
[1] = Dissociation constant, pKa by NMR titration assay; type: physicochemical
Procedure, shortened: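 The ³¹P NMR chemical shift was recorded across a range of pH values and plotted against pH. Each pKa was taken as the pH at the inflection point of the titration curve, with the second pKa the value of interest.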

Plasmodium falciparum [2] = test: Antiplasmodial activity against Plasmodium falciparum Ghana by micro dilution assay; type: functional, organism-based
Procedure, shortened: (§1)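 Intraerythrocytic P. falciparum, strains GHA and K1, in a microdilution assay; tested in duplicate.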

Plasmodium falciparum [3] = test: Antiplasmodial activity against Plasmodium falciparum K1 by micro dilution assay; type: functional, organism-based; procedure, shortened: as §1
Plasmodium falciparum [4] = test: Ratio of fosmidomycin IC50 to compound IC50 for Plasmodium falciparum K1; type: functional
Plasmodium berghei [5] = test: Antiplasmodial activity against Plasmodium berghei ANKA infected in mice (Mus musculus) assessed as suppression of parasitaemia at 50 mg/kg, intraperitoneal for 5 consecutive days measured on day 7 post parasitic infection; type: functional; conditions: ip, 168 h
Procedure, shortened: (§2)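 P. berghei (GFP ANKA strain) acute mouse model; intraperitoneal dosing for 5 consecutive days (test compounds 50 mg/kg, chloroquine reference 10 mg/kg). Parasitaemia measured by flow cytometry (10 μL blood in 2000 μL PBS) on days 4, 7 and 14 in survivors, expressed as % reduction versus vehicle-treated infected controls. Survivors counted on days 7, 11, 14 and 25; mean survival time calculated.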

Plasmodium berghei [6] = test: Antiplasmodial activity against Plasmodium berghei ANKA infected in mice (Mus musculus) assessed as suppression of parasitaemia at 50 mg/kg, intraperitoneal for 5 consecutive days measured on day 14 post parasitic infection; type: functional; conditions: ip, 336 h; procedure, shortened: as §2
Plasmodium berghei [7] = test: Antiplasmodial activity against Plasmodium berghei ANKA infected in mice (Mus musculus) assessed as suppression of parasitaemia at 50 mg/kg, intraperitoneal for 5 consecutive days measured on day 4 post parasitic infection; type: functional; conditions: ip, 96 h; procedure, shortened: as §2
Plasmodium berghei [8] = test: Antiplasmodial activity against Plasmodium berghei ANKA infected in mice (Mus musculus) assessed as mice (Mus musculus) survival at 50 mg/kg, intraperitoneal for 5 consecutive days measured on day 7 post parasitic infection; type: functional, organism-based; set-up: dose 50 mg/kg; procedure, shortened: as §2
Plasmodium berghei [9] = test: Antiplasmodial activity against Plasmodium berghei ANKA infected in mice (Mus musculus) assessed as mice (Mus musculus) survival at 50 mg/kg, intraperitoneal for 5 consecutive days measured on day 25 post parasitic infection; type: functional, organism-based; set-up: dose 50 mg/kg; procedure, shortened: as §2
Plasmodium berghei [10] = test: Antiplasmodial activity against Plasmodium berghei ANKA infected in mice (Mus musculus) assessed as mean survival time at 50 mg/kg, intraperitoneal for 5 consecutive days; type: functional; procedure, shortened: as §2
Plasmodium berghei [11] = test: Antiplasmodial activity against Plasmodium berghei ANKA infected in mice (Mus musculus) assessed as mice (Mus musculus) survival at 50 mg/kg, intraperitoneal for 5 consecutive days measured on day 11 post parasitic infection; type: functional, organism-based; set-up: dose 50 mg/kg
Procedure, shortened: (§3)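 P. berghei GFP ANKA acute mouse model. Drug was given intraperitoneally once daily for 5 consecutive days, alongside vehicle-treated infected controls. Mice were watched for clinical and adverse signs and euthanized for welfare if signs became very severe. Surviving animals were counted per group on days 7, 11, 14 and 25, and mean survival time was calculated.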

Plasmodium berghei [12] = test: Antiplasmodial activity against Plasmodium berghei ANKA infected in mice (Mus musculus) assessed as mice (Mus musculus) survival at 50 mg/kg, intraperitoneal for 5 consecutive days measured on day 14 post parasitic infection; type: functional, organism-based; set-up: dose 50 mg/kg; procedure, shortened: as §3
Plasmodium berghei [13] = test: Antiplasmodial activity against Plasmodium berghei ANKA infected in mice (Mus musculus) assessed as suppression of parasitaemia at 10 mg/kg, intraperitoneal for 5 consecutive days measured on day 4 post parasitic infection; conditions: ip, 96 h, read-out: INH
Plasmodium berghei [14] = test: Antiplasmodial activity against Plasmodium berghei ANKA infected in mice (Mus musculus) assessed as mice (Mus musculus) survival at 10 mg/kg, intraperitoneal for 5 consecutive days measured on day 7 post parasitic infection; type: functional, organism-based; set-up: dose 10 mg/kg; procedure, shortened: as §3
Plasmodium berghei [15] = test: Antiplasmodial activity against Plasmodium berghei ANKA infected in mice (Mus musculus) assessed as mice (Mus musculus) survival at 10 mg/kg, intraperitoneal for 5 consecutive days measured on day 11 post parasitic infection; type: functional, organism-based; set-up: dose 10 mg/kg; procedure, shortened: as §3
Plasmodium berghei [16] = test: Antiplasmodial activity against Plasmodium berghei ANKA infected in mice (Mus musculus) assessed as mice (Mus musculus) survival at 10 mg/kg, intraperitoneal for 5 consecutive days measured on day 14 post parasitic infection; type: functional, organism-based; set-up: dose 10 mg/kg; procedure, shortened: as §3
Plasmodium berghei [17] = test: Antiplasmodial activity against Plasmodium berghei ANKA infected in mice (Mus musculus) assessed as mean survival time at 10 mg/kg, intraperitoneal for 5 consecutive days; type: functional; procedure, shortened: as §2

| Structure (SMILES) | pKa [1] | IC50 (Plasmodium falciparum [2]) [nM] | IC50 (Plasmodium falciparum [3]) [nM] | Ratio IC50 (Plasmodium falciparum [4]) | inhibition in vivo at 50 mg/kg (Plasmodium berghei [5]) [%] | inhibition in vivo at 50 mg/kg (Plasmodium berghei [6]) [%] | inhibition in vivo at 50 mg/kg (Plasmodium berghei [7]) [%] | Activity (Plasmodium berghei [8]) | Activity (Plasmodium berghei [9]) | MST (Plasmodium berghei [10]) [days] | Activity (Plasmodium berghei [11]) | Activity (Plasmodium berghei [12]) | inhibition in vivo at 10 mg/kg (Plasmodium berghei [13]) [%] | Activity (Plasmodium berghei [14]) | Activity (Plasmodium berghei [15]) | Activity (Plasmodium berghei [16]) | MST (Plasmodium berghei [17]) [days] |
| --- | --- | --- | --- | --- | --- | --- | --- | --- | --- | --- | --- | --- | --- | --- | --- | --- | --- |
| CC(=O)N(O)CCC(F)P(=O)(O)O.N.N (racemic) | ≤ 6 | 700 | 290 | 5 | 62 | 32 | 88 | Active | inactive | 15.8 |  |  |  |  |  |  |  |
| O=CN(O)CCCP(=O)(O)O [FOSMIDOMYCIN] |  |  | 1730 |  |  |  | 82 | Active |  | 11.5 |  |  |  |  |  |  |  |
| CC(=O)N(O)CCC(Cl)P(=O)(O)O.N.N (racemic) | ≤ 6 | 820 | 300 | 5 |  |  |  |  |  |  |  |  |  |  |  |  |  |
| CN(O)C(=O)CCC(F)P(=O)(O)O.N.N (racemic) |  | 730 | 310 | 5 | 42 | 41 | 85 |  | inactive | 11.7 |  |  |  |  |  |  |  |
| O=CN(O)CCC(c1ccc(Cl)c(Cl)c1)P(=O)(O)O (stereo not drawn) |  | 600 | 160 |  |  |  | 46 |  | inactive | 7 | inactive | inactive |  |  |  |  |  |
| CC(=O)N(O)CCCP(=O)(O)O [FR-900098] | 7.35 |  | 420 |  |  |  | 93 | Active |  | 10.8 |  |  |  |  |  |  |  |
| CCN(CC)CCCC(C)Nc1ccnc2cc(Cl)ccc12 (stereo not drawn) [CHLOROQUINE] |  |  |  |  |  |  |  |  |  |  |  |  | 100 | Active | Active | Active | 20.7 |
